Calls of active or inactive are those of the source. The rule behind the calls is not given here.

Experiment [1] concerns the target Microtubule-associated protein tau (Homo sapiens) (UniProt P10636). As to the kind of experiment: Inhibition of heparin-induced 4R tau (unknown origin) aggregation at 200 uM after 24 hrs by filter trap assay. The method in brief:
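Heparin-induced fibrillisation of 4R tau in PBS with 200 μM compound, 37 °C, 24 h. Fibrils diluted to 0.8 μM tau in 2% SDS, vacuum-filtered through membrane, washed twice with 2% SDS, probed with 4R tau-specific antibody, chemiluminescent dot detection and densitometry; 7 independent experiments.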

The target is the same in experiment [2]. Nature of the experiment: Inhibition of heparin-induced 4R tau (unknown origin) aggregation at 100 uM after 3 days by ThT fluorescence assay relative to control. The method in brief: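 20 μM 4R tau plus 5 μM heparin (avg MW 15 000) in 100 mM sodium acetate pH 7.0, ± 100 μM compound, incubated 3 days at 37 °C with 1 mM DTT added daily. ThT 12.5 μM then added, 1 h at room temperature. Spectra read with excitation 440 nm, emission 450–750 nm; intensity at emission maximum compared with tau alone.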

The target is the same in experiment [3]. As to the kind of experiment: Induction of heparin-induced recombinant 4R tau (unknown origin) fibril oxidation at cysteine residues at 200 uM after 2 hrs by oregon green binding assay. The method in brief:
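Recombinant 4R tau (10 μM) fibrillised with 40 μM heparin in sodium acetate buffer pH 7, ± 200 μM compound, 37 °C, 2 h. Controls reduced with 1 mM DTT or oxidised with 20% v/v DMSO. Then labeled with Oregon green-iodoacetamide 30 min at room temperature, SDS-PAGE, fluorescence imaging. Band intensity normalized to Coomassie-stained total tau; 5 independent experiments.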

Sequence of Microtubule-associated protein tau (Homo sapiens) (P10636 whole entry): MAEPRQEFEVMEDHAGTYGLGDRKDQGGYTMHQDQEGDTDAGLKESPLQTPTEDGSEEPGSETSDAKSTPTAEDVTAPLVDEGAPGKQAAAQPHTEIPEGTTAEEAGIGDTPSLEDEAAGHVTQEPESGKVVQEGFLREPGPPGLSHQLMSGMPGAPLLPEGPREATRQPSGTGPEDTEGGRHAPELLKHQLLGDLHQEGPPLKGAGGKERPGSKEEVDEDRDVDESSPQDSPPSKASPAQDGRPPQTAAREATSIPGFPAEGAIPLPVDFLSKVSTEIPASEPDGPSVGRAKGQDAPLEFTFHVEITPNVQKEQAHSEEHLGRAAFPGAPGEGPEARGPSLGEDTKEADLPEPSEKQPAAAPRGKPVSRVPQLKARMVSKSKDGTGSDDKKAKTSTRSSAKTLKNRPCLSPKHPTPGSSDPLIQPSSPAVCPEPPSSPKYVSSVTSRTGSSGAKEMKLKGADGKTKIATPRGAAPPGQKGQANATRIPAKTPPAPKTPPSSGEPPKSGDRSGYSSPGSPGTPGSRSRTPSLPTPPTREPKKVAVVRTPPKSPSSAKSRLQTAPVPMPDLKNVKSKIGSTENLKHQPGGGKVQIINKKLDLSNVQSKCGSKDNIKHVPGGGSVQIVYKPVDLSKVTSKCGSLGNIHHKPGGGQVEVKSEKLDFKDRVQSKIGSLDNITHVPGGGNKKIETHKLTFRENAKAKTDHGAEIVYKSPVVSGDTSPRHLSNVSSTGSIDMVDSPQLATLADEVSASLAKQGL

Usually inhibition stands for the share of the control response that was lost under treatment. For the compound `Nc1scc(/C(=N/O)C(=O)NC2CC2)c1C(=O)NC12CC3CC(CC(C3)C1)C2`, the inhibition entry in experiment [1] is “Active”. In experiment [2], this compound displayed an inhibition of 30%. Besides, the outcome in experiment [3] was Active.
For the compound `Nc1scc2c(C(=O)NC3CC3)nn(-c3ccc(F)cc3)c(=O)c12`, the inhibition entry in experiment [1] was “Active”. The same compound registered an inhibition in experiment [2] of 51%. The outcome in experiment [3] was Active.
As for `C=CCO/N=C(\C(=O)NC1CC1)c1csc(N)c1C(=O)Nc1ccc(F)cc1`, in experiment [1], the inhibition entry was “Active”. Further, in experiment [2], the inhibition stood at 33%. For the same compound, the outcome in experiment [3] was inactive.
As to `Nc1scc(/C(=N/O)C(=O)NC2CC2)c1C(=O)Nc1ccc(F)cc1`, the inhibition result in experiment [1] was “Active”. Also, the result in experiment [3] was Active.

For the origin of these results see ChEMBL document CHEMBL4261481, “Ring-opened aminothienopyridazines as novel tau aggregation inhibitors” (Medchemcomm, 2017).
